Assay outcomes as filed in PubChem BioAssay.
LMPTP block: LMPTP phosphatase inhibitors, primary screen, biochemical, fluorescence intensity, uHTS; Low molecular weight phosphotyrosine protein phosphatase (Homo sapiens), P24666; recombinant LMPTP-A, OMFP fluorogenic substrate; inhibition, % at 20 µM; 360,000 compounds, 0.22% hits; AID 651560, 2012;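 active means compounds that cut the enzyme signal by at least half of the control window in the single-dose screen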;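 further: plate controls were DMSO wells with enzyme plus substrate for no effect and substrate without enzyme for full effect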
Target sequence (P24666 whole entry, looked up): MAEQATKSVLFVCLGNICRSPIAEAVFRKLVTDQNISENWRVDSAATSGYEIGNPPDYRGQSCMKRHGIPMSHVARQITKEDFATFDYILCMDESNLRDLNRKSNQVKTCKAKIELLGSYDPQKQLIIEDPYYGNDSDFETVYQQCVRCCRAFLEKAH
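Test system: LMPTP-A, protein tyrosine phosphatase of low molecular weight; Input: 0.625 nM enzyme; Incubation: 50 min dark incubation at room temperature; Signal: endpoint fluorescence intensity from OMFP dephosphorylation; Read-out basis: % inhibition versus control wells.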
NadD inh: inhibitors of S. aureus NadD, primary screen, biochemical, colorimetric, uHTS; Nicotinate-nucleotide adenylyltransferase NadD (Staphylococcus aureus N315); purified NadD enzyme, colorimetric absorbance read-out; 360,000 compounds, 0.78% hits; AID 602399, 2012; inhibition, % at 20 µM; in the data active means inhibition above about 26%
STEP block: STEP phosphatase inhibitors, primary screen, biochemical, fluorescence intensity, uHTS. Tyrosine-protein phosphatase non-receptor type 5 (Homo sapiens), P54829. recombinant STEP, OMFP fluorogenic substrate. inhibition, % at 20 µM. 360,000 compounds, 0.25% hits;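 active means inhibition at 20 µM, scaled per plate between control wells, above about 37%, limit read from the data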;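 further: 0% = DMSO with enzyme and substrate and 100% = substrate only without enzyme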
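Assay system: isolated STEP enzyme / Timing: 20 min at room temperature, dark / Doses: 20 µM, 1% DMSO / Technique: fluorescence intensity, excitation 480 nm, emission 540 nm / Reagent: fluorogenic phosphatase substrate OMFP at 25 µM final / Measure: percent inhibition scaled to no-enzyme and uninhibited-enzyme controls, plate-pattern corrected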
Scp-1 inhibitor: Scp-1 phosphatase inhibitors, primary screen, biochemical, colorimetric, uHTS | Recombinant Scp1, phosphopeptide, malachite green phosphate absorbance | 340,000 compounds, 0.88% hits | inhibition, % at 20 µM | AID 493091, 2011 | Carboxy-terminal domain RNA polymerase II polypeptide A small phosphatase 1 (Homo …;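 active means inhibition above about 50% at 20 µM, limit read from the data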;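 further: plate controls were DMSO wells with enzyme for no effect and wells lacking enzyme for full effect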
Target sequence (Q9GZU7 76-261 limits assumed): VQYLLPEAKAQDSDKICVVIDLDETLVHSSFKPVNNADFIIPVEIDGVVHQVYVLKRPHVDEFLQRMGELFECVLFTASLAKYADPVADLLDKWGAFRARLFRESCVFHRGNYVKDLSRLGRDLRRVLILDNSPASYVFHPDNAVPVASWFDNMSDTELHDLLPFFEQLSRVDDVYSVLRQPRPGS
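Material: truncated SCP-1 phosphatase (76-261aa) / Buffer or medium: 50 mM Tris acetate pH 5.5, 0.005% Tween-20, 10 mM MgCl2 / Compound dosing: one concentration, 20 µM, with 1.0% DMSO / Incubation: 45 min room-temperature reaction, 5 min colour, 30 min stabiliser / Detection: colorimetric free-phosphate detection, absorbance 630 nm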
rCAG RNA binder: binders of r(CAG) RNA repeats, primary screen, biochemical, fluorescence; r(CAG) RNA repeat, TO-PRO-1 dye displacement fluorescence; inhibition, % at 3 µM; 370,000 compounds, 1.3% hits; AID 651821, 2012;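 active means inhibition above the plate cutoff, the mean of all test compounds on that plate plus 3 SD, cut at about 35% in these data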;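 further: 0% = DMSO alone and 100% = 100 µM mitoxantrone as full dye displacement; higher means more dye released from RNA so lower well fluorescence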
NadD conf: inhibitors of S. aureus NadD, confirmation, biochemical, colorimetric, single concentration. shares compounds with NadD inh. purified S. aureus NadD, colorimetric enzyme assay. inhibition, % at 20 µM. 2,000 compounds, 13% hits; in the data active means inhibition mostly above about 42%, no sharp cut-off; inactive means mostly below about 42%
Starred values were filed as active, the others as inactive. A selection: hits, their analogues and other compounds. The true share with any hit is near 2.6%.

`COc1cccc(CNC(=O)CN2CCCc3ccccc32)c1OC` gave rCAG RNA binder 3.
Screening Cc1cc(Br)cn2c(Cc3ccccc3C(F)(F)F)c(-c3ccco3)nc12 returned rCAG RNA binder 32.
For COc1cc2cc(Oc3ccc4ccc(=O)oc4c3)c(=O)oc2cc1OC(=O)/C=C/c1ccccc1 the results were LMPTP block -3, NadD inh 32*, STEP block 3, Scp-1 inhibitor 3, rCAG RNA binder 3 and NadD conf 10.
`Oc1ccc(C[C@H]2CNC(=S)N2C[C@H]2CCCN2C[C@H](Cc2ccccc2)N2C[C@H](Cc3ccccc3)N(CC3CCCCC3)C2=S)cc1` gave LMPTP block 6, NadD inh 39*, rCAG RNA binder 16 and NadD conf 0.
COC(=O)C12C=C3CC(c4ccc(C)s4)=C3C(=O)N1Cc1[nH]c3ccccc3c1C2 (centres undefined) was read as rCAG RNA binder 6.
For CCOc1ccc(CCN2C(=S)N([C@@H](CC(C)C)CN3CCCC3CN3C(=S)NC[C@@H]3Cc3ccc(O)cc3)C[C@@H]2Cc2ccc(O)cc2)cc1 (some centres undefined) the results were LMPTP block 4, NadD inh 37*, STEP block 0, Scp-1 inhibitor 16, rCAG RNA binder 15 and NadD conf 43.
Screening COc1ccc(-c2nnc(NC(=O)c3ccc(S(=O)(=O)N4CCc5ccccc5C4)cc3)o2)cc1 returned LMPTP block 1, NadD inh 84*, STEP block 0, Scp-1 inhibitor -5 and NadD conf 14.
CCN(CC)C(=O)CC[C@@H]1CC[C@]2(CCCN(Cc3ccc(Cl)cc3)C2)O1 was read as rCAG RNA binder -4.
For COc1ccc2nc3sc(C(=O)NCCCN4CCc5ccccc5C4)cc3cc2c1 the results were LMPTP block 19, NadD inh 30*, STEP block 4, Scp-1 inhibitor 1, rCAG RNA binder 13 and NadD conf 9.
For CC(CCC(=O)O)C1CCC2C3CCC4C[C@H](O)CCC4(C)C3CC(=O)C12C (some centres undefined) the results were LMPTP block -1, NadD inh -5, STEP block 1, Scp-1 inhibitor -6 and rCAG RNA binder 5.
For O=C(OCC(=O)N1CCOCC1)c1ccc2c(c1)OCCO2 the results were LMPTP block 0, NadD inh -1, STEP block -5, Scp-1 inhibitor -2 and rCAG RNA binder 4.
N#Cc1nc(-c2ccc(OCc3ccc(Cl)cc3)cc2)oc1NCCCn1ccnc1 was read as LMPTP block -3, NadD inh 30*, STEP block 10, Scp-1 inhibitor 23, rCAG RNA binder 1 and NadD conf 7.
For O=C(N/N=C/c1ccccn1)c1[nH]c2ccc([N+](=O)[O-])cc2c1-c1ccccc1 the results were LMPTP block 4, NadD inh 67*, STEP block 1, Scp-1 inhibitor -1, rCAG RNA binder 17 and NadD conf 38.
C=C(C)[C@@H]1CC2=C(OC)C(CC=C(C)C)(CC=C(C)C)C(=O)C(C(=O)c3ccccc3)=C2O1 was read as rCAG RNA binder 10.
Screening COCCNc1nc(-c2cc(C)n(CCc3ccc(OC)cc3)c2C)cs1 returned LMPTP block 7, NadD inh 36*, STEP block 1, Scp-1 inhibitor 6, rCAG RNA binder 11 and NadD conf 21.
`C#CCOCCOCCOCCNc1nc(N2CCN(C(=O)[C@H]([C@@H](C)CC)n3cc([C@@H](N)Cc4ccc(O)cc4)nn3)CC2)nc(N2CCN(C(=O)[C@H](Cc3cc4ccccc4[nH]3)n3cc([C@@H](N)CC(C)C)nn3)CC2)n1` gave LMPTP block 7, NadD inh 48*, STEP block 4, Scp-1 inhibitor 11 and NadD conf 36.
Screening O=C1N=c2ccccc2=C1c1sc(=S)n(NC(=O)c2cccc(O)c2)c1O returned LMPTP block 1, NadD inh 21, STEP block 3, Scp-1 inhibitor -5 and rCAG RNA binder 11.
`COc1cc2nc(N3CCNCC3)nc(N)c2cc1OC` gave LMPTP block 37, NadD inh 34*, STEP block 6, Scp-1 inhibitor -9, rCAG RNA binder -2 and NadD conf 19.
COc1cccc(C2C(C(=O)OC(C)C)=C(C)N=c3s/c(=C\c4ccc(C(=O)O)cc4)c(=O)n32)c1 (centres undefined) was read as LMPTP block 1, NadD inh 7, STEP block 4, Scp-1 inhibitor -1 and rCAG RNA binder 19.
O=c1cc(CN2CCN(S(=O)(=O)c3cccc(Cl)c3)CC2)c2ccc(O)cc2o1 was read as LMPTP block 3, NadD inh 35*, STEP block 3, Scp-1 inhibitor 17, rCAG RNA binder 24 and NadD conf 41.
COCCNC(=S)N(C)[C@H]1C[C@H]2c3[nH]c4ccccc4c3CCN2C(=O)[C@H]1[C@H](C)O was read as rCAG RNA binder 6.
